Paper PMC8380758 (ACS chemical biology, 2021)
Numbering of substitutions follows the chain as printed. No end group written: not given here.

T1: GST–PHD1 D292N (KDM5A S287–K347) (UniProt P29375 287-347, D292N)
T1 sequence (looked up): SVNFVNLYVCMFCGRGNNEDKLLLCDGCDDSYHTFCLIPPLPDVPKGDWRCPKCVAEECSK

T2: GST–PHD1 WT (KDM5A S287–K347) (UniProt P29375 287-347)
T2 sequence (looked up): T1 sequence (looked up) with N6D

T3: PHD1 domain of histone demethylase KDM5A (S287–E344) (UniProt P29375 287-344, 15N- or 13C-,15N-labeled)
T3 sequence (looked up): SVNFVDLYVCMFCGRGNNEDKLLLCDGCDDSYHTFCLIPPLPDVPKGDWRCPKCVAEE

T4: GST–PHD1 Y294A (KDM5A S287–K347) (UniProt P29375 287-347, Y294A)
T4 sequence (looked up): T1 sequence (looked up) with N6D, Y8A

T5: GST–PHD1 V330A (KDM5A S287–K347) (UniProt P29375 287-347, V330A)
T5 sequence (looked up): T1 sequence (looked up) with N6D, V44A


What was measured:
[1] = test system: PHD1 (S287–E344) of KDM5A; experiment: 2D 1H,15N HSQC NMR peptide titration; type: binding; conditions: 200 μM 15N-labeled PHD1, 298 K, pH 7.5
Outline: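 15N-labelled KDM5A PHD1 (S287–E344) from GST fusion, GST removed by TEV, then Ni-resin pass and gel filtration. […] Buffer was 50 mM HEPES, NaCl, 0.5 mM TCEP, 0.1 mM ZnCl2, pH 7.5, 5% D2O, 298 K. CSP = √[(ΔH² + (0.2ΔN)²)/2].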

PHD1KDM5B = conditions: ref [13],[14]; cited from earlier work
GST–PHD1 (KDM5A) Y294F = experiment: Fluorescence polarization binding, Y294F mutant; conditions: FP, H3K4 10mer peptides
[2] = target: T1, GST–PHD1 D292N (KDM5A S287–K347); experiment: fluorescence polarisation
[3] = target: T2, GST–PHD1 WT (KDM5A S287–K347); experiment: fluorescence polarisation
[4] = target: T3, PHD1 domain of histone demethylase …; experiment: NMR titration
[5] = target: T4, GST–PHD1 Y294A (KDM5A S287–K347); experiment: fluorescence polarisation
[6] = target: T5, GST–PHD1 V330A (KDM5A S287–K347); experiment: fluorescence polarisation

Molecule | impact of mutation on binding (GST–PHD1 (KDM5A) Y294F) | binding result [2] | binding result [3] | binding result [4] | binding result [5] | binding result [6] | interaction strength indicated by slow–intermediate exchange [1] | Kd (PHD1KDM5B) [µM]
H3 10mer: H3 10mer (A1–S10) |  |  |  |  |  |  | low–micromolar affinity | 
H3K4me1: H3K4me1 10mer peptide |  |  |  |  |  |  | strong interactions, comparable to those with unmodified H3 | 
H3K4me2: H3K4me2 10mer peptide | minimal impact on binding |  |  |  |  |  |  | > 80
ARTK(Me2)QTARKS (peptide, UniProt P68431 2-11, looked up) [histone H3K4me2 10mer peptide] |  | binds | binds | binds | binds | binds |  | 

The next lines start with results.

impact of mutation on binding (GST–PHD1 (KDM5A) Y294F) | binding result [2] | binding result [3] | binding result [4] | binding result [5] | binding result [6] | Molecule | interaction strength indicated by slow–intermediate exchange [1] | Kd (PHD1KDM5B) [µM]
minimal impact on binding |  |  |  |  |  | H3K4me3: H3K4me3 10mer peptide |  | > 80
 | binds | binds | binds |  |  | ARTKQTARKS (peptide, UniProt P68431 2-11, looked up) [histone H3 10mer peptide (A1–S10), unmodified] |  | 
 | binds | binds | binds | binds | binds | ARTK(Me3)QTARKS (peptide, UniProt P68431 2-11, looked up) [histone H3K4me3 10mer peptide] |  | 
 | binds | binds | binds | binds | binds | ARTK(Me)QTARKS (peptide, UniProt P68431 2-11, looked up) [histone H3K4me1 10mer peptide] |  | 
